Laboratory results reported in ChEMBL document CHEMBL4130463, “Potential Anti-inflammatory Effects of the Fruits of Paulownia tomentosa” (J Nat Prod, 2017).
Activity calls are given as the source filed them. The rule behind the calls is not given here.

Columns and labels:
A549 [1] = assay: Antiinflammatory activity in human A549 cells assessed as reduction in TNFalpha-induced IL8 production at 2.5 uM after 24 hrs by ELISA; type: functional, cell-based
Procedure, shortened: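 A549 cells (ATCC) grown in RPMI 1640 with 10% FBS and penicillin/streptomycin at 37 °C, 5% CO2. Seeded and grown 16 h, then held 16 h in FBS-free medium. Treated with compound with or without TNF-α for 24 h. IL-8 measured by ELISA at 450 nm and expressed as % of the TNF-α-alone control. Means ± SD of three independent experiments.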

A549 [2] = assay: Cytotoxicity against human A549 cells assessed as effect on cell viability at 2.5 uM after 24 hrs by CCK8 assay; type: cell-based; details: a549, 24 h
Procedure, shortened: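 A549 cells in RPMI 1640 with 10% FBS were seeded at about 1 × 10^4 cells/well and grown 16 h, then switched to FBS-free medium for 16 h. Compound added with or without TNF-α for 24 h. Viability measured in triplicate by CCK-8 absorbance and expressed as % of the negative control.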

Neutrophil elastase [3] = biological target: T1, Neutrophil elastase (Homo sapiens, UniProt P08246); assay: Inhibition of human neutrophil elastase using MeOSuc-AAPV-pNA as substrate measured after 30 mins by spectrometric method
T1 sequence (P08246 whole entry): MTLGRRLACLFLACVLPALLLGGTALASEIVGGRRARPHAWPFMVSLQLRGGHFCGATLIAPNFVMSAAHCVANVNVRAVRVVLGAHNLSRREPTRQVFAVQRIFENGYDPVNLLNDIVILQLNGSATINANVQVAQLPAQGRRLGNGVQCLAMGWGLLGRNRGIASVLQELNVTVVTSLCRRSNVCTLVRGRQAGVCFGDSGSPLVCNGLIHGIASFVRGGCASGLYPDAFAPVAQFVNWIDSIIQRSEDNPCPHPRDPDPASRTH

Neutrophil elastase [4] = biological target: T1, Neutrophil elastase; assay: Noncompetitive inhibition of human neutrophil elastase using varying levels of MeOSuc-AAPV-pNA as substrate measured after 30 mins by double-reciprocal Lineweaver-Burk plot analysis

Row | IC50 (Neutrophil elastase [3]) [µM] | Ki (Neutrophil elastase [4]) [µM] | SMILES | Activity (A549 [1]) | Activity (A549 [2])
1 |  |  | CC(C)(O)CCCC1(C)CCc2c(cc3c(c2O)C(=O)[C@H](O)[C@@H](c2ccc(O)c(O)c2)O3)O1 (some centres not stated) | Active | Non-Toxic
2 | > 100 |  | CC(C)(O)CCCC1(C)CCc2c(cc3c(c2O)C(=O)C[C@@H](c2ccc(O)cc2)O3)O1 (some centres not stated) | Active | Non-Toxic
3 | > 100 |  | COc1ccc([C@@H]2CC(=O)c3c(cc4c(c3O)CCC(C)(CCCC(C)(C)O)O4)O2)cc1O (some centres not stated) |  | 
4 |  |  | C=C(C)C(O)CC/C(C)=C/Cc1c(O)cc2c(c1O)C(=O)C[C@@H](c1cc(O)c(OC)c(O)c1)O2 (some centres not stated) | Active | Non-Toxic
5 |  |  | COc1cc([C@@H]2CC(=O)c3c(cc4c(c3O)CCC(C)(CCCC(C)(C)O)O4)O2)cc(O)c1O (some centres not stated) | Active | Non-Toxic
6 |  |  | COc1cc([C@@H]2CC(=O)c3c(cc(O)c(C/C=C(\C)CCCC(C)(C)O)c3O)O2)cc(OC)c1O | Active | Non-Toxic
7 | 22.8 | 15.7 | CC(C)=CCC/C(C)=C/Cc1c(O)cc2c(c1O)C(=O)C[C@@H](c1ccc(O)c(O)c1)O2 [NYMPHAEOL A] |  | 
8 | 46.1 | 49.9 | O=c1cc(-c2ccc(O)cc2)oc2cc(O)cc(O)c12 [APIGENIN] |  | 
9 | 71.3 |  | COc1cc([C@@H]2CC(=O)c3c(cc(O)c(C/C=C(\C)CCC=C(C)C)c3O)O2)cc(OC)c1O |  | 
10 | > 100 |  | COc1cc([C@@H]2CC(=O)c3c(cc4c(c3O)CCC(C)(CCCC(C)(C)O)O4)O2)cc(OC)c1O (some centres not stated) |  | 
11 |  |  | COc1ccc([C@@H]2CC(=O)c3c(cc(O)c(C/C=C(\C)CCCC(C)(C)O)c3O)O2)cc1O | Active | Non-Toxic

Row | SMILES | IC50 (Neutrophil elastase [3]) [µM] | Ki (Neutrophil elastase [4]) [µM] | Activity (A549 [1]) | Activity (A549 [2])
12 | O=c1cc(-c2ccc(O)c(O)c2)oc2cc(O)cc(O)c12 [LUTEOLIN] | 12.7 | 10.1 |  | 
